According to ChEMBL document CHEMBL3272339, “Catechol O-methyltransferase. 7. Affinity labeling with the oxidation products of 6-aminodopamine” (J Med Chem, 1976):
Active and inactive are the calls of the source. The rule behind the calls is not given here.

Assays:
[1] = target: T1, Catechol O-methyltransferase (Rattus norvegicus) (UniProt P22734); assay: Inhibition of Sprague-Dawley rat liver COMT under aerobic condition at 37 degC in presence of catalase
T1 sequence (whole entry): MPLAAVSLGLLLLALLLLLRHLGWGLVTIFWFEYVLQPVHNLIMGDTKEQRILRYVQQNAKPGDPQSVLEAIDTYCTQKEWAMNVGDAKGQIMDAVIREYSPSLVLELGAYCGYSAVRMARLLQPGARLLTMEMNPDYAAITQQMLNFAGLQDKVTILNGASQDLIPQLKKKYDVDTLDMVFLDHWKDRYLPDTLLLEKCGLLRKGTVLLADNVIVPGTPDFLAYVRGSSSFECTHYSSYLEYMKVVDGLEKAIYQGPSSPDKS

[2] = target: T1, Catechol O-methyltransferase (Rattus norvegicus); assay: Inhibition of Sprague-Dawley rat liver COMT under anaerobic condition at 37 degC
[3] = target: T1, Catechol O-methyltransferase (Rattus norvegicus); assay: Inhibition of Sprague-Dawley rat liver COMT under aerobic condition at 37 degC in presence of antioxidant sodium metabisulfite
[4] = Chemical stability of the compound in seal ampules containing water under nitrogenous condition at 5 umol/ml measured up to 4 hrs; format: physicochemical; settings: buffer, 5000 µM
In short: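 Stock prepared fresh for each experiment at 5 μmol/ml in water in sealed ampules under nitrogen; aliquots withdrawn as needed and checked for signs of oxidation over up to 4 hr.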

[5] = target: T1, Catechol O-methyltransferase (Rattus norvegicus); assay: Irreversible inhibition of Sprague-Dawley rat liver COMT
[6] = Chemical stability of the compound assessed as polymerization under aerobic condition by spectrophotometric analysis; format: physicochemical
[7] = Half life of the compound assessed as cyclization to 6-hydroxy-2H-indol-5(3H)-one at 37 degC; format: physicochemical
[8] = target: T1, Catechol O-methyltransferase (Rattus norvegicus); assay: Inhibition of Sprague-Dawley rat liver COMT under aerobic condition at 5 mM preincubated up to 90 mins followed by enzyme addition at 37 degC measured after 20 mins
In short: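 Inhibitor at 5.0 mM in phosphate buffer pH 7.60 was air-oxidised at 37° for various times. Aliquots then went into preincubation mixtures with purified rat liver COMT (final 64 μM) for 20 min at 37°. Residual activity was measured by the radiochemical assay with ¹⁴C-SAM and catechol substrate, with methylated products extracted into toluene–isoamyl alcohol and counted.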

[9] = target: T1, Catechol O-methyltransferase (Rattus norvegicus); assay: Inhibition of Sprague-Dawley rat liver COMT at 16 to 64 uM preincubated > 50 mins at 37 degC
In short: (§1)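 COMT came from male Sprague–Dawley rat liver (180–200 g), purified about 50-fold through the calcium phosphate stage. Inhibitor (fresh aqueous stock under N₂) was preincubated with enzyme, MgCl₂ and phosphate buffer pH 7.60 at 37°. Timed aliquots were assayed for 5 min at 37° with ¹⁴C-SAM and 3,4-dihydroxybenzoate or DHA, stopped with HCl, and products extracted and counted. Residual activity was taken against unpreincubated controls, in duplicate.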

[10] = target: T1, Catechol O-methyltransferase (Rattus norvegicus); assay: Inhibition of Sprague-Dawley rat liver COMT using 10 mM DHA/0.4 mM SAM as substrate assessed as residual activity under aerobic condition at 189 uM at 37 degC after 40 mins relative to control
[11] = target: T1, Catechol O-methyltransferase (Rattus norvegicus); assay: Inhibition of Sprague-Dawley rat liver COMT assessed as residual activity under aerobic condition at 189 uM at 37 degC after 40 mins in presence of catalase relative to control
In short: (§2)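 Partially purified rat liver COMT (male Sprague-Dawley, calcium phosphate stage, ~50-fold) preincubated at 37° with inhibitor (189 μM), MgCl2 1.38 mM, phosphate buffer pH 7.60. Additions: sodium metabisulfite 0.15 M or catalase 250 μg. Anaerobic runs in sealed ampules under nitrogen. Residual activity vs unpreincubated controls; duplicates.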

[12] = target: T1, Catechol O-methyltransferase (Rattus norvegicus); assay: Inhibition of Sprague-Dawley rat liver COMT using 2.5 mM DHA as substrate assessed as residual activity under aerobic condition at 189 uM at 37 degC after 40 mins relative to control
[13] = target: T1, Catechol O-methyltransferase (Rattus norvegicus); assay: Inhibition of Sprague-Dawley rat liver COMT using > 0.3 mM SAM as substrate at 0.19 mM at 37 degC after 40 mins
[14] = target: T1, Catechol O-methyltransferase (Rattus norvegicus); assay: Inhibition of Sprague-Dawley rat liver COMT assessed as residual activity under aerobic condition at 189 uM at 37 degC after 40 mins relative to control; in short: as §2
[15] = target: T1, Catechol O-methyltransferase (Rattus norvegicus); assay: Inhibition of Sprague-Dawley rat liver COMT at 0.25 mM preincubated for > 50 mins at 37 degC
[16] = target: T1, Catechol O-methyltransferase (Rattus norvegicus); assay: Inhibition of Sprague-Dawley rat liver COMT using 10 mM DHA as substrate assessed as residual activity under aerobic condition at 189 uM at 37 degC after 40 mins relative to control
[17] = target: T1, Catechol O-methyltransferase (Rattus norvegicus); assay: Inhibition of Sprague-Dawley rat liver COMT using > 0.3 mM SAH as substrate at 0.19 mM at 37 degC after 40 mins
[18] = target: T1, Catechol O-methyltransferase (Rattus norvegicus); assay: Inhibition of Sprague-Dawley rat liver COMT using 0.76 mM SAH as substrate assessed as residual activity under aerobic condition at 189 uM at 37 degC after 40 mins relative to control
[19] = target: T1, Catechol O-methyltransferase (Rattus norvegicus); assay: Inhibition of Sprague-Dawley rat liver COMT using 0.76 mM SAM as substrate assessed as residual activity under aerobic condition at 189 uM at 37 degC after 40 mins relative to control
[20] = target: T1, Catechol O-methyltransferase (Rattus norvegicus); assay: Inhibition of Sprague-Dawley rat liver COMT assessed as residual activity under anaerobic condition at 189 uM at 37 degC after 40 mins relative to control; in short: as §2
[21] = target: T1, Catechol O-methyltransferase (Rattus norvegicus); assay: Inhibition of Sprague-Dawley rat liver COMT using 2.5 mM DHA/0.4 mM SAM as substrate assessed as residual activity under aerobic condition at 189 uM at 37 degC after 40 mins relative to control
[22] = target: T1, Catechol O-methyltransferase (Rattus norvegicus); assay: Inhibition of Sprague-Dawley rat liver COMT assessed as residual activity under aerobic condition at 189 uM at 37 degC after 40 mins in presence of antioxidant sodium metabisulfite relative to control; in short: as §2
[23] = target: T1, Catechol O-methyltransferase (Rattus norvegicus); assay: Inhibition of Sprague-Dawley rat liver COMT using 10 mM DHA/0.4 mM SAH as substrate assessed as residual activity under aerobic condition at 189 uM at 37 degC after 40 mins relative to control
[24] = target: T1, Catechol O-methyltransferase (Rattus norvegicus); assay: Inhibition of Sprague-Dawley rat liver COMT
[25] = target: T1, Catechol O-methyltransferase (Rattus norvegicus); assay: Inhibition of Sprague-Dawley rat liver COMT at 0.25 to 1.25 mM preincubated for > 50 mins at 37 degC; in short: as §1

With `Br.Br.CN(C)CCc1cc(O)c(O)cc1N` the inhibition [1] was “Active”, the inhibition [2] was “inactive” and the inhibition [3] was “inactive”. For the same compound, the Stability [4] was “Stable” and the inhibition [5] was “Active”.
For `C[N+](C)(C)CCC1=CC(=O)C(O)=CC1=N.[Br-]`, the Stability [6] was “Unstable”.
`N=C1C=C(O)C(=O)C=C1CCN` gave a half-life [7] of 0.5 min.
In the case of `Br.CN(C)CCC1=CC(=O)C(O)=CC1=N`, the Stability [6] is reported as “Unstable”.
For `Br.C[N+](C)(C)CCc1cc(O)c(O)cc1N.[Br-]`, the inhibition [1] was “Active”, the inhibition [2] was “inactive” and the inhibition [3] was “inactive”. The inhibition [8] was “inactive”, the Stability [4] was “Stable” and the inhibition [5] was “Active”. The inhibition [9] was “inactive”.
In the case of `NCCc1cc(O)c(O)cc1N`, the Activity [10] is reported as 85%, the Activity [11] is reported as 1% and the Activity [12] is reported as 10%. The Stability [4] was “Stable”, the inhibition [13] was “Active” and the Activity [14] was 2%. The inhibition [5] was “Active”, the inhibition [15] was “Active” and the Activity [16] was 17%. The inhibition [17] was “Active”, the Activity [18] was 52% and the Activity [19] was 26%. It also gave an Activity [20] of 103%, an Activity [21] of 63% and an Activity [22] of 77%. It also gave an Activity [23] of 94%.
For `Br.CC(N)C(C)(C)c1cc(O)c(O)cc1N` (centres undefined), the inhibition [2] was “inactive”, the inhibition [3] was “inactive” and the Stability [4] was “Stable”. The inhibition [24] was “Active”.
For `Br.NCC1(c2cc(O)c(O)cc2N)CCCC1`, the inhibition [2] was “inactive”, the inhibition [3] was “inactive” and the Stability [4] was “Stable”. The inhibition [25] was “Active”.
